Format in all cases: functional
The subject of experiment [1] is L5178Y. As to the kind of experiment: Cytotoxicity against mouse L5178Y cells after 72 hrs by MTT assay. To be noted: read-out: ED50 (the source's name). The procedure, abridged: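 L5178y mouse lymphoma cells in Eagle's MEM plus 10% horse serum, roller tube culture; cultures started at 5×1000 cells/mL, exposed to 0.3–20 μg/mL, incubated 72 h at 37 °C. Growth assessed by MTT assay and by cell counting; ED50 reported in μg/mL.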
Background: Tetrazolium dyes change colour on reduction, which living cells bring about.

In experiment [2] the test system is Spodoptera littoralis. As to the kind of experiment: Insecticidal activity against Spodoptera littoralis neonate larvae assessed as inhibition of larval growth at 132 ppm administered with artificial diet after 6 days by chronic feeding experiment relative to control. To be noted: 144 h. In short, it runs like this: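 Neonate S. littoralis larvae (n = 20) from a laboratory colony, fed artificial diet spiked at 132 ppm for 6 days; survival and weight of surviving larvae recorded and expressed as growth inhibition versus untreated controls.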

For experiment [3], the system named is Bacillus subtilis. As to the kind of experiment: Antibacterial activity against Bacillus subtilis 168 at 100 ug after 24 hrs by agar plate diffusion assay. The conditions noted are these: Bacillus subtilis, 168, 24 h; read-out: IZ. The procedure, abridged: (§1)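 Sterile susceptibility disks (5 mm diameter) loaded with 100 μg compound, placed on agar plates seeded with test bacterium (B. subtilis 168, S. aureus ATCC 25923, E. coli ATCC 25922); plates incubated 24 h at 37 °C, then inhibition zone diameter read.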

Experiment [4] deals with Spodoptera littoralis. As to the kind of experiment: Insecticidal activity against Spodoptera littoralis neonate larvae assessed as inhibition of larval growth drug administered with artificial diet after 6 days by chronic feeding experiment. The procedure, abridged: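 Dose-response feeding assay: neonate S. littoralis larvae (n = 20) held 6 days on artificial diet spiked at 26–132 ppm; survival and surviving-larva weights compared with controls, ED50 (ppm) derived by probit analysis of the dose-response curve.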

Experiment [5] has as its system Staphylococcus aureus. The experiment is described as follows: Antibacterial activity against Staphylococcus aureus ATCC 25923 at 100 ug after 24 hrs by agar plate diffusion assay. The conditions noted are these: ATCC 25923, 24 h, read-out: IZ. In short, it runs like this: as §1

Data on 8 molecules can be found in ChEMBL document CHEMBL1158283, “Four new bioactive manzamine-type alkaloids from the Philippine marine sponge Xestospongia ashmorica” (1996).

In brackets after ≈: the same amount, converted by molar mass.

By inhibition is commonly meant the share of the control response that was lost under treatment. `[O-][n+]1ccc2c([nH]c3ccccc32)c1C1=C[C@@]2(O)CC/C=C\CCCCN3CC[C@@H]1[C@]1(C[C@@H]4/C=C\CCCCN4[C@H]12)C3`: the EC50 in experiment [1] was determined as 1.6 µg/mL (≈ 2.83 µM). For the same molecule, in experiment [2], the inhibition at 132 ppm was determined as 9.5%.

Consider `[O-][n+]1ccc2c([nH]c3ccccc32)c1C1=C[C@@]2(O)CC/C=C\CCCCN3CC[C@@H]1[C@]1(CC/C=C\CCCCN[C@H]12)C3`, for which, in experiment [1], the EC50 is 3.2 µg/mL (≈ 5.65 µM). Moreover, in experiment [2], the inhibition at 132 ppm stood at 16.2%.

Turning to `[O-][N+]1=C(C2=C[C@@]3(O)CC/C=C\CCCCN4CC[C@@H]2[C@]2(C[C@@H]5/C=C\CCCCN5[C@H]23)C4)c2[nH]c3ccccc3c2CC1`, the EC50 in experiment [1] worked out at 1.6 µg/mL (≈ 2.82 µM). Moreover, the inhibition at 132 ppm in experiment [2] was determined as 26.4%.

In the case of `O[C@]12C=C(c3nccc4c3[nH]c3ccccc34)C3CCN(CCCC/C=C\CC1)C[C@@]31C[C@]34CC[C@H](CCCN3[C@H]12)O4` (some centres undefined) [6-Deoxymanzamine X], the EC50 in experiment [1] came to 1.8 µg/mL (≈ 3.19 µM). Further, the inhibition at 132 ppm in experiment [2] stood at 18.5%.

With `O[C@]12C=C(c3nccc4c3[nH]c3ccccc34)[C@@H]3CCN(CCCC/C=C\CC1)C[C@@]31C[C@@H]3/C=C\CCCCN3[C@H]12` [MANZAMINE A], the zone of inhibition at 100 µg/disc in experiment [3] and in experiment [5] was 7 mm throughout. In addition, the EC50 in experiment [1] was 1.8 µg/mL (≈ 3.28 µM). Besides, in experiment [4], the ED50 turned out to be 35 ppm. Also, the inhibition at 132 ppm in experiment [2] came out at 80%.

On to `O=C1CCCN2[C@@H](CC1)C[C@]13CN4CCCC/C=C\CC[C@](O)(C=C(c5nccc6c5[nH]c5ccccc56)C1CC4)[C@H]23` (some centres undefined) [MANZAMINE E], for which the EC50 in experiment [1] was 6.6 µg/mL (≈ 11.7 µM). Also, in experiment [2], the inhibition at 132 ppm was 0%.

Turning to `O=C1CCCN2[C@@H](CC1)C[C@]13CN4CCCC/C=C\CC[C@](O)(C=C(c5nccc6c5[nH]c5c(O)cccc56)C1CC4)[C@H]23` (some centres undefined) [MANZAMINE F], the EC50 in experiment [1] came to 2.3 µg/mL (≈ 3.96 µM). Further, the inhibition at 132 ppm in experiment [2] amounted to 50.6%.

As to `O[C@]12C=C(c3nccc4c3[nH]c3ccccc34)[C@@H]3CCN(CCCC/C=C\CC1)C[C@@]31CC/C=C\CCCCN[C@H]12` [MANZAMINE J], the EC50 in experiment [1] was found to be 25 µg/mL (≈ 45.4 µM). Also, the inhibition at 132 ppm in experiment [2] was 2%.
